# Experimental data pooled from the literature.
# Each line is one published result; the experiments were not run side by side.
# SMO: Protein smoothened (SMO, Homo sapiens, UniProt Q99835)
# CASP3: Caspase-3 (CASP3, Homo sapiens, UniProt P42574)
# MAPK15: Mitogen-activated protein kinase 15 (MAPK15, Homo sapiens, UniProt Q8TD08)
SMILES,target,test,conditions,measurement,result
Nc1ncc(-c2nc(N3CCOCC3)nc(N3CCOCC3)n2)c(C(F)F)n1,"Calcium/calmodulin-dependent protein kinase type IV (CAMK4, Homo sapiens, UniProt Q16566)","binding, competition with immobilised ligand",10 µM,remaining binding,66%
Cc1cnc(-c2cc(N3CCN(C(=O)CCS(C)(=O)=O)CC3)ncc2Cl)c(C)c1,SMO,"GTPγS binding, agonist, radiometric",cell membranes,Emax,-60.4%
CC(=O)N[C@@H](CC(=O)O)C(=O)N[C@@H](CC(N)=O)C(=O)N[C@@H](CC(C)C)C(=O)N[C@H](C=O)CC(=O)O,CASP3,"enzyme activity, inhibitor",1 nM,inhibition,10%
CC[C@H](C)[C@@H](C(=O)O[C@@H](CC(C)C)C(=O)N[C@@H](CC(C)C)C(=O)N[C@@H](C)/C=C/C(=O)N1C(=O)C=C(OC)[C@@H]1C)N(C)C,"FP2A (Plasmodium falciparum, UniProt Q8I6U4)","enzyme activity, inhibitor, fluorescence",pH 6,kinact/KI,58600 M⁻¹ s⁻¹
CCN(CC)CCCC[C@H](NC(=O)[C@H](CC(C)C)NC(=O)[C@H](C)NC(=O)[C@H](Cc1ccccc1)NC(=O)c1ccc(C(C)(C)C)cc1)C(=O)N[C@@H](CO)C(=O)OC,"Histone-lysine N-methyltransferase 2A (KMT2A, Homo sapiens, UniProt Q03164)","thermal stability, DSF",25 µM,ΔTm,0.04 °C
COc1ncccc1-c1cnn2ccc(N3CCN(C(=O)OC(C)C)CC3)nc12,MAPK15,"binding, competition with immobilised ligand",1 µM,remaining binding,78%
C#Cc1n[nH]c2c(-c3cn(C(C)c4ccccn4)c(=O)[nH]c3=O)cc(F)cc12 (stereo not shown),"Fibroblast growth factor receptor 2 (FGFR2, Homo sapiens, UniProt P21802)","enzyme activity, inhibitor",1 µM,inhibition,-6%
O=C(Nc1cccnn1)N1CCN([C@@H]2CCOc3cc(C(F)(F)F)ccc32)CC1,CASP3,"cell-free assay, inhibitor",20 µM,inhibition,1%
CC[C@H]1[C@@H]2C[C@H]3[C@@H]4N(C)c5ccccc5[C@]45C[C@@H]([C@H]2[C@H]5O)N3[C@@H]1O,"Ubiquitin carboxyl-terminal hydrolase 51 (USP51, Homo sapiens, UniProt Q70EK9)","enzyme activity, inhibitor",5 µM,inhibition,26%
CC1=C2C[C@H]3[C@@H](CC=C4C[C@@H](O)CC[C@@]43C)[C@@H]2CC[C@]12O[C@@H]1C[C@H](C)CN[C@H]1[C@H]2C,"Protein smoothened (SMO, Homo sapiens, UniProt Q99835, D473H)","GTPγS binding, agonist, radiometric",cell membranes,Emax,-107%
Cc1ncc(C)n2nc(/C=C/c3nc(N4CCCC4)cc(N4CCOCC4)n3)nc12,CASP3,"enzyme activity, inhibitor",10 µM,inhibition,0%
Cc1nn(C)cc1-c1nc2c(N3CCN(Cc4ccc(Cl)cc4)CC3)c(Cl)cnc2[nH]1,MAPK15,"binding, competition with immobilised ligand",1 µM,remaining binding,8.2%
COc1cc(C(=O)NC(N)=Nc2ccc(C)c(NC(=O)c3ccc(-c4ccccc4)cc3)c2)cc(OC)c1OC,SMO,"GTPγS binding, agonist, radiometric",cell membranes,Emax,-88.6%
